According to ChEMBL document CHEMBL4480465, “Anti-inflammatory Mono- and Dimeric Sorbicillinoids from the Marine-Derived Fungus Trichoderma reesei 4670” (J Nat Prod, 2019):
pIC50: −log10 of the molar value. The source made the active and inactive calls. The rule behind the calls is not given here.

How the values were obtained:
MCF7 = assay: Cytotoxicity against human MCF7 cells by MTT assay; format: functional, cell-based
HeLa = assay: Cytotoxicity against human HeLa cells by MTT assay; format: functional, cell-based
HepG2 = assay: Cytotoxicity against human HepG2 cells by MTT assay; format: functional, cell-based
RAW264.7 [1] = assay: Antiinflammatory activity against mouse RAW264.7 cells assessed as inhibition of LPS-induced nitric oxide production measured after 24 hrs; format: functional, cell-based; conditions: RAW264.7, 24 h
Method in brief: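 RAW264.7 cells seeded at 5 × 10^4 per well and grown 24 h, then given LPS (1 μg/mL) together with graded compound concentrations (DMSO stocks) for 24 h. NO in the medium was read with nitric oxide detection reagents I and II, measuring absorbance at 540 nm. IC50 came from normalized response–variable slope curve fits, mean of n = 3.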

RAW264.7 [2] = assay: Cytotoxicity against mouse RAW264.7 cells by MTT assay; format: cell-based

SMILES | Activity (MCF7) | Activity (HeLa) | Activity (HepG2) | pIC50 (RAW264.7 [1]) | pIC50 (RAW264.7 [2])
C/C=C/CCC(=O)C1=C(O)[C@@]2(C)[C@H]3\C(=C(O)/C=C/C=C/CO)C(=O)C(C)=C(O)[C@@]3(C)O[C@@]2(O)[C@@](C)(O)C1 | inactive | inactive | inactive | 4.66 | < 4.30
Cc1cc(C(=O)CCC(=O)O)c(O)cc1O | inactive | inactive | inactive | < 4.30 | < 4.30
Cc1cc(C(=O)CCCCCO)c(O)cc1O | inactive | inactive | inactive | < 4.30 | < 4.30
C/C=C/C=C/C(O)=C1\C[C@](C)(O)[C@]2(O)O[C@]3(C)C(O)=C(C)C(=O)/C(=C(O)/C=C/C=C/C)[C@@H]3[C@]2(C)C1=O | inactive | inactive | inactive | 5.00 | < 4.30
Cc1cc2c(c(C)c1O)O[C@H](CCCO)CC2=O | inactive | inactive | inactive | 4.42 | < 4.30
Cc1cc(C(=O)CC/C=C/C(=O)O)c(O)cc1O | inactive | inactive | inactive | < 4.30 | < 4.30
C/C=C/C=C/C(O)=C1\C(=O)C(C)=C(O)[C@@]2(C)O[C@@]3(O)[C@@](C)(O)CC4=C(O[C@H](/C=C/C)CC4=O)[C@@]3(C)[C@@H]12 | inactive | inactive | inactive | 4.49 | < 4.30
C/C=C/C=C/C(O)=C1\C(=O)C(C)=C(O)[C@@]2(C)O[C@@]3(O)[C@@](C)(O)CC4=C(O[C@@H](/C=C/C)CC4=O)[C@@]3(C)[C@@H]12 | inactive | inactive | inactive | 4.66 | < 4.30
CC1=C(O)[C@@]2(C)O[C@@]3(O)[C@@](C)(O)CC(C(=O)CC/C=C/CO)=C(O)[C@@]3(C)[C@H]2\C(=C(O)/C=C/C=C/CO)C1=O | inactive | inactive | inactive | 4.62 | < 4.30
Cc1cc(C(=O)CC/C=C/CO)c(O)c(C)c1O | inactive | inactive | inactive | 5.54 | < 4.30
C/C=C/C=C/C(O)=C1/C(=O)[C@]2(C)C(=O)[C@@](C)(O)[C@H]1[C@@H]1CC(=O)N(C)[C@@H]12 | inactive | inactive | inactive | < 4.30 | < 4.30
C/C=C/[C@@H](O)CC(=O)c1cc(C)c(O)cc1O | inactive | inactive | inactive | 4.92 | < 4.30
Cc1c(O)c(O)cc(C(=O)CC/C=C/CO)c1O | inactive | inactive | inactive | 5.21 | < 4.30
Cc1cc2c(c(C)c1O)O[C@H](/C=C/CO)CC2=O | inactive | inactive | inactive | 5.07 | < 4.30
Cc1c(O)ccc(C(=O)C[C@@H]2CC[C@H]([C@H](C)O)O2)c1O | inactive | inactive | inactive | < 4.30 | < 4.30
Cc1cc(C(=O)CCC(=O)O)c(O)c(C)c1O | inactive | inactive | inactive | < 4.30 | < 4.30
C/C=C/C=C/C(O)=C1\C[C@](C)(O)[C@]2(O)O[C@]3(C)C(O)=C(C)C(=O)/C(=C(O)/C=C/C=C/CO)[C@@H]3[C@]2(C)C1=O | inactive | inactive | inactive | 5.21 | < 4.30
C/C=C/C=C/C(O)=C1/C(=O)C(C)=C(O)[C@@]2(C)O[C@@]3(O)[C@@](C)(O)CC(C(=O)CC/C=C/C)=C(O)[C@@]3(C)[C@@H]12 | inactive | inactive | inactive | 5.23 | < 4.30
Cc1cc(C(=O)/C=C/C=C/CO)c(O)c(C)c1O | inactive | inactive | inactive | 5.17 | < 4.30
C/C=C/CCC(=O)c1cc(C)c(O)cc1O [SOHIRNONE A] | inactive | inactive | inactive | 4.85 | < 4.30
Cc1cc(C(=O)CC/C=C/CO)c(O)cc1O | inactive | inactive | inactive | 6.03 | < 4.30
COc1ccc2c(c1)c(CC(=O)O)c(C)n2C(=O)c1ccc(Cl)cc1 [INDOMETHACIN] | – | – | – | 4.39 | < 4.30
C/C=C/C=C/C(=O)c1c(O)c(C)cc(C)c1O | inactive | inactive | inactive | 5.48 | < 4.30
CC1=C(O)[C@@]2(C)O[C@@]3(O)[C@@](C)(O)C\C(=C(O)/C=C/C=C/CO)C(=O)[C@@]3(C)[C@H]2\C(=C(O)/C=C/C=C/CO)C1=O | inactive | inactive | inactive | < 4.30 | < 4.30
C/C=C/CCCc1cc(C)c(O)cc1O | inactive | inactive | inactive | 4.89 | < 4.30
